What is called CC50 is the concentration giving 50% cytotoxicity. As a reminder, the inhibition is the relative decrease from the control value, in per cent. For orientation: Inhibition means the relative decrease from the control value, in per cent.

Data set [1] can be described thus: Cytotoxicity against african green monkey Vero cells assessed as cell viability after 72 hrs by MTT assay. The format is cell-based. To be noted: chlorocebus sabaeus. For orientation: Tetrazolium assays rely on reduction of a dye to a coloured formazan, in cell work by metabolically active cells.
For data set [2], the system named is Human alphaherpesvirus 1. In words: Antiviral activity against acyclovir-resistant HSV1 AR29 replication in Vero cells at 50 uM after 72 hrs. In kind it is functional. To be noted: for inhibition at 50 µM: Human alphaherpesvirus 1, AR29, Vero. The procedure, abridged: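 Confluent Vero monolayers (DMEM, 5% FCS, 37 C, 5% CO2) infected with HSV-1 AR-29 at m.o.i. 1, 0.1, 0.01 or 0.001 for 1 h at 37 C. Cells were PBS-washed, then given medium with or without compound at 50 µM. At 72 h, titer was read as TCID50/mL by end-point dilution (Reed–Muench). % inhibition came from treated versus mock-treated infected titers. Acyclovir 50 µM served as control. Duplicates, ≥3 experiments.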

In data set [3] the test system is Human alphaherpesvirus 1. In words: Antiviral activity against acyclovir-resistant HSV1 AR29 replication in Vero cells after 72 hrs. The format is functional. To be noted: for EC50: Human alphaherpesvirus 1, AR29, Vero, read-out: ED50 (the source's name).
Data set [4] deals with Human alphaherpesvirus 1. In words: Antiviral activity against acyclovir-resistant HSV1 AR29 replication in Vero cells at >50 uM after 72 hrs. In kind it is functional.

Active and inactive are the calls of the source. The calls are words filed in the database; no cut-off is given here.

For `Cc1cccc2c(Cl)c3cnc4c(c(C)nn4-c4ccccc4)c3nc12`, the CC50 at 72 h in data set [1] was 640 µM. The molecule also displayed an inhibition at 50 µM in the data set with Human alphaherpesvirus 1 [2] of 66%.

Take `Cc1nn(-c2ccccc2)c2ncc3c(Cl)c4cc(Cl)ccc4nc3c12`: the CC50 at 72 h in data set [1] was 640 µM. This molecule also gave an inhibition at 50 µM in the data set with Human alphaherpesvirus 1 [2] of 39%.

For the molecule `O=c1c2c(O)cc(O)cc2[nH]c2cccc(Cl)c12`, in the data set on Human alphaherpesvirus 1 [3], the EC50 came out at 10 µM.

With `COc1cc(O)c2c(=O)c3cccc(Cl)c3[nH]c2c1`, the EC50 in the data set on Human alphaherpesvirus 1 [3] was over 50 µM. In the data set with Human alphaherpesvirus 1 [4], this molecule returned an Inhibition of 6%.

In the data set on Human alphaherpesvirus 1 [2], `Cc1nn(-c2ccccc2)c2ncc3c(Cl)c4ccccc4nc3c12` returned an inhibition at 50 µM of 70%.

For the molecule `Nc1nc2c(ncn2COCCO)c(=O)[nH]1` [ACYCLOVIR], in data set [1], the CC50 at 72 h is 126 µM.

Turning to `O=c1c2cccc(Cl)c2[nH]c2cc3ccccc3c(O)c12`, in the data set on Human alphaherpesvirus 1 [3], the outcome was inactive.

For the molecule `O=c1c2cc(Cl)ccc2[nH]c2cc(O)cc(O)c12`, in the data set on Human alphaherpesvirus 1 [3], the EC50 was 16 µM.

Consider `COc1cccc2c(O)c3c(O)cc(O)cc3nc12`, for which, in the data set with Human alphaherpesvirus 1 [3], the EC50 turned out to be 2.2 µM.

`Cc1ccc2nc3c(cnc4c3c(C)nn4-c3ccccc3)c(Cl)c2c1`: the result in the data set with Human alphaherpesvirus 1 [2] was inactive.

Regarding `O=c1c2ccccc2[nH]c2c1cnc1c2cnn1-c1ccccc1`, the CC50 at 72 h in data set [1] turned out to be 640 µM. This molecule had an inhibition at 50 µM with Human alphaherpesvirus 1 [2] of 74%.

On to `O=c1c2cccc(Cl)c2[nH]c2cc(O)cc(O)c12`, for which the EC50 in the data set on Human alphaherpesvirus 1 [3] amounted to 4 µM.

Consider `Cc1ccc2nc3c(cnc4c3cnn4-c3ccccc3)c(Cl)c2c1`, for which the CC50 at 72 h in data set [1] turned out to be 640 µM. Moreover, in the data set with Human alphaherpesvirus 1 [2], the inhibition at 50 µM is 82%.

Turning to `COc1ccc2nc3c(cnc4c3cnn4-c3ccccc3)c(Cl)c2c1`, the CC50 at 72 h in data set [1] was 640 µM. In the data set with Human alphaherpesvirus 1 [2], this molecule gave an inhibition at 50 µM of 68%.

With `Cc1nn(-c2ccccc2)c2ncc3c(Cl)c4cccc(Cl)c4nc3c12`, 50 µM produced 100% inhibition in the data set on Human alphaherpesvirus 1 [2].

`O=c1c2ccccc2[nH]c2cc(O)cc(O)c12`: the EC50 in the data set with Human alphaherpesvirus 1 [3] stood at 45 µM.

Regarding `Cc1cc(O)c2c(=O)c3cccc(Cl)c3[nH]c2c1`, the result with Human alphaherpesvirus 1 [3] was inactive.

In the case of `O=c1c2ccc(Cl)cc2[nH]c2cc(O)cc(O)c12`, the EC50 in the data set with Human alphaherpesvirus 1 [3] was 10 µM.

For the molecule `Cc1ccc2[nH]c3c(cnc4c3cnn4-c3ccccc3)c(=O)c2c1`, in data set [1], the CC50 at 72 h came to 640 µM. Further, the inhibition at 50 µM with Human alphaherpesvirus 1 [2] worked out at 92%.

Take `Cc1cccc2c(O)c3c(O)cc(O)cc3nc12`: in the data set on Human alphaherpesvirus 1 [3], the EC50 is 8 µM.

The record behind these values is ChEMBL document CHEMBL1140766, “SAR of a series of anti-HSV-1 acridone derivatives, and a rational acridone-based design of a new anti-HSV-1 3H-benzo[b]pyrazolo[3,4-h]-1,6-naphthyridine series” (Bioorg Med Chem, 2008).
